Measurements taken from ChEMBL document CHEMBL4002589, “Tri- and Tetrasubstituted Pyridinylimidazoles as Covalent Inhibitors of c-Jun N-Terminal Kinase 3” (J Med Chem, 2017).

Experiments:
[1] = molecular target: Casein kinase I isoform gamma-2 (Homo sapiens) (UniProt P78368); assay: Inhibition of CK1 gamma2 (unknown origin) assessed as residual activity at 1 uM relative to control
How it was run: (§1)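 Each inhibitor is tested at a single concentration, 1 µM or 0.5 µM depending on the compound. Results are reported as residual kinase activity.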

[2] = molecular target: Mitogen-activated protein kinase kinase kinase 10 (Homo sapiens) (UniProt Q02779); assay: Inhibition of MAP3K10 (unknown origin) assessed as residual activity at 1 uM relative to control; how it was run: as §1
Sequence of Mitogen-activated protein kinase kinase kinase 10 (Homo sapiens) (Q02779 whole entry, looked up): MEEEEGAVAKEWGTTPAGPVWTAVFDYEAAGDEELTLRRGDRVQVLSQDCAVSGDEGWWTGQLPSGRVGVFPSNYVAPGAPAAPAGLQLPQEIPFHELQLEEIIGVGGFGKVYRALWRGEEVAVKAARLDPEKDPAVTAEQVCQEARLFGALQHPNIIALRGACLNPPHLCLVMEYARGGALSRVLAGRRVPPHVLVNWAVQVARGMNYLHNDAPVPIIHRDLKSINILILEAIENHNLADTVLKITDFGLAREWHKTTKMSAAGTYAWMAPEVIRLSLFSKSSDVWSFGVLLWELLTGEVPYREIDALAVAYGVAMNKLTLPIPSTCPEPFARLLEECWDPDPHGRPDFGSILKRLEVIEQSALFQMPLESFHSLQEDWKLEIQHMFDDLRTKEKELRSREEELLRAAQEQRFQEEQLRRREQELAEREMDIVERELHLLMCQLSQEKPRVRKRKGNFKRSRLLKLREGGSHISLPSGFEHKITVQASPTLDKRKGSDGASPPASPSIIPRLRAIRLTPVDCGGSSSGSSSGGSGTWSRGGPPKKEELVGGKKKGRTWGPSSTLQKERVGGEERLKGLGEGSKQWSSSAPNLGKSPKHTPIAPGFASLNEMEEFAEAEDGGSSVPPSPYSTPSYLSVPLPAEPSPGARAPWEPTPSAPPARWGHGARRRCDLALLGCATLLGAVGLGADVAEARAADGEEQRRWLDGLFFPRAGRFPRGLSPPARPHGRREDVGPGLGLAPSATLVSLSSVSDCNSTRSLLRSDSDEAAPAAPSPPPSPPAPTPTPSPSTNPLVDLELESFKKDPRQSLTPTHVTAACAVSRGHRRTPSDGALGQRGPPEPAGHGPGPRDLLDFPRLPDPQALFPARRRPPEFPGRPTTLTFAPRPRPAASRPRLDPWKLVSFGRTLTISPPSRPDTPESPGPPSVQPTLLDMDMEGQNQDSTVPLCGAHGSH

[3] = molecular target: T1, Dual specificity mitogen-activated protein kinase kinase 7 (Homo sapiens) (UniProt O14733); assay: Inhibition of full length human GST-HIS tagged MKK7 expressed in Sf9 cells assessed as residual activity at 1 uM relative to control; how it was run: as §1
T1 sequence (whole entry): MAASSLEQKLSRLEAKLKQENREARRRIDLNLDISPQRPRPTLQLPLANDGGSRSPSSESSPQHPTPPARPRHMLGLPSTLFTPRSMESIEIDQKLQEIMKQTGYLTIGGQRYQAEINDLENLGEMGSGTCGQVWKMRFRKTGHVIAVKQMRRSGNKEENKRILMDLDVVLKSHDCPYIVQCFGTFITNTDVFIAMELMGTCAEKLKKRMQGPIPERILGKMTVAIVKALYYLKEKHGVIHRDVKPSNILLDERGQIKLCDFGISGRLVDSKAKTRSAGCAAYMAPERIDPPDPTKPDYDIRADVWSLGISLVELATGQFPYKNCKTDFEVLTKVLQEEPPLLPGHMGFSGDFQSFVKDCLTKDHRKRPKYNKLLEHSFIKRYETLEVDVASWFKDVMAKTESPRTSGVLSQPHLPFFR

[4] = molecular target: T2, Serine/threonine-protein kinase D3 (Homo sapiens) (UniProt O94806); assay: Inhibition of human PKC-nu (3 to 890 residues) expressed in Sf9 cells assessed as residual activity at 1 uM relative to control; how it was run: as §1
T2 sequence (whole entry): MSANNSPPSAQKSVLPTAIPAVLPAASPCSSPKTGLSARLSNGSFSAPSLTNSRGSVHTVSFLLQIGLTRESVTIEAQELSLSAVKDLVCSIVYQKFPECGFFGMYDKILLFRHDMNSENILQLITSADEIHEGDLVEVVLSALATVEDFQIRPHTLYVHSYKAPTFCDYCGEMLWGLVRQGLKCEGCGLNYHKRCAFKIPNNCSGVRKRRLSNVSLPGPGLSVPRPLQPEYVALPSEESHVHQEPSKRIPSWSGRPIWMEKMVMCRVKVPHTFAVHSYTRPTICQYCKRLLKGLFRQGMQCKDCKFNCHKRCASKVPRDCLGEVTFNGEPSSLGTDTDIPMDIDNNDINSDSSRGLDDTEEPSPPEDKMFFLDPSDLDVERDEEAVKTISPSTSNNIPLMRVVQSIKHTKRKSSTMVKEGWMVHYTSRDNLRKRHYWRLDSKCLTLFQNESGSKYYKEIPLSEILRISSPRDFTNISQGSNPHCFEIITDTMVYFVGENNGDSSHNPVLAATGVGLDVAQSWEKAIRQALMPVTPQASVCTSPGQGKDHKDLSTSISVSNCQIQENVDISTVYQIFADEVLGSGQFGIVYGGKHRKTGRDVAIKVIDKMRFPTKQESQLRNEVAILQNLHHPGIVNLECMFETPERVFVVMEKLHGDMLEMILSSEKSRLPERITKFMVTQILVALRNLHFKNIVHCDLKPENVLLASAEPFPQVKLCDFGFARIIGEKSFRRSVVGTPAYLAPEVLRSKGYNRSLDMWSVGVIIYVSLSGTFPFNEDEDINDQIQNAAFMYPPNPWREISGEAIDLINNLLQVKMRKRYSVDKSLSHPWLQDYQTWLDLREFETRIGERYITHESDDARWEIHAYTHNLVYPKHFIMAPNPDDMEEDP

[5] = molecular target: Mitogen-activated protein kinase kinase kinase 20 (Homo sapiens) (UniProt Q9NYL2); assay: Inhibition of ZAK (unknown origin) assessed as residual activity at 1 uM relative to control; how it was run: as §1
Sequence of Mitogen-activated protein kinase kinase kinase 20 (Homo sapiens) (Q9NYL2 2-800 limits assumed): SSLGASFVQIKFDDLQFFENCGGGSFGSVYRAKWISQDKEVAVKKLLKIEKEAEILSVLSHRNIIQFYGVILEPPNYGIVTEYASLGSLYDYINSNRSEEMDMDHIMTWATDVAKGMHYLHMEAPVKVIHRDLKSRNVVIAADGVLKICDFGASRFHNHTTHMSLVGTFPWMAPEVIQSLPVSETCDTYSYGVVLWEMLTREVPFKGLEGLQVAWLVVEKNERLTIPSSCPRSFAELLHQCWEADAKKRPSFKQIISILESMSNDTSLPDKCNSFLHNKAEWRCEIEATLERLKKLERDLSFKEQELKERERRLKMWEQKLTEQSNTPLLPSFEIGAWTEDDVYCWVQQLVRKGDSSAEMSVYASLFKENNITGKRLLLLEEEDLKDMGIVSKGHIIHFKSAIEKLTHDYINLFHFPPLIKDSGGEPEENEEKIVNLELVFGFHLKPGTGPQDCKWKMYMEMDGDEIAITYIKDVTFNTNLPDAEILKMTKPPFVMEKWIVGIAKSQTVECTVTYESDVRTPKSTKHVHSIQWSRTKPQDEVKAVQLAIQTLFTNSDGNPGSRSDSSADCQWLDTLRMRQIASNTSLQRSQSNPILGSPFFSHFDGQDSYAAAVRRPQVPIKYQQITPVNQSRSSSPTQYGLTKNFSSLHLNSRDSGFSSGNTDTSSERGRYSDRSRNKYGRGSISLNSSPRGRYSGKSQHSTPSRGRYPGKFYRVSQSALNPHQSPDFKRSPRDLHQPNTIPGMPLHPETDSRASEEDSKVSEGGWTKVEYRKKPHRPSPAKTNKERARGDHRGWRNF

Measured: Activity

Sequence of Casein kinase I isoform gamma-2 (Homo sapiens) (P78368 whole entry, looked up, canonical isoform): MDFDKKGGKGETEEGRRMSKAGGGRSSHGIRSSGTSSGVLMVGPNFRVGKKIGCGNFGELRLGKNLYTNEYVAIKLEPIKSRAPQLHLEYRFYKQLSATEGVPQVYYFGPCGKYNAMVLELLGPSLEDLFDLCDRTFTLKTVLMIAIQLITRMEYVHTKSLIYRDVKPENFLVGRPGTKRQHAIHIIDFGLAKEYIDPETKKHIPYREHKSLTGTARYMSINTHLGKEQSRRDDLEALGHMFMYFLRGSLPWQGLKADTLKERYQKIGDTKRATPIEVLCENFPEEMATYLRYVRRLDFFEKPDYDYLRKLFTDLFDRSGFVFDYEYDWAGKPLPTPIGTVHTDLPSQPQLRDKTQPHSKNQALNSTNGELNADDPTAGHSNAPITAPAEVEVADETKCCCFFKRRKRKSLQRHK

C=CC(=O)Nc1cccc(C(=O)Nc2ccc(Nc3cc(-c4[nH]c(SC)nc4C)ccn3)cc2)c1
10 to 29%: all assays above
